Assay results as given in ChEMBL document CHEMBL1139507, “Application of phosphoramidate pronucleotide technology to abacavir leads to a significant enhancement of antiviral potency” (J Med Chem, 2005).
“And” between values parts separate entries of the source, which are not always exact repeats. Equal values may be shown once.

Experiments:
HepG2 [1] = experiment: Cytostatic concentration required to inhibit Hep G2 cell proliferation; format: functional; conditions: Homo sapiens
[2] = test system: Human immunodeficiency virus 1; experiment: Effective concentration against human immunodeficiency virus type 1 in CEM cells; format: functional, organism-based; conditions: Human immunodeficiency virus 1, CCRF-CEM
Summary of the method: (§1)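 HIV-1- and HIV-2-induced cytopathicity in CEM cell cultures, scored at day 4 by microscopic examination of virus-induced giant cell formation; EC50 = concentration inhibiting cytopathicity by 50%.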

[3] = test system: Human immunodeficiency virus 1; experiment: Effective concentration against human immunodeficiency virus type 1 in MT-4 cells; format: functional, organism-based, MT4
[4] = test system: Human immunodeficiency virus 2; experiment: Effective concentration against human immunodeficiency virus type 2 in CEM cells; format: functional, organism-based; conditions: Human immunodeficiency virus 2, CCRF-CEM; summary of the method: as §1
[5] = test system: Human immunodeficiency virus 2; experiment: Effective concentration against human immunodeficiency virus type 2 in MT-4 cells; format: functional, organism-based; conditions: Human immunodeficiency virus 2, MT4
CCRF-CEM [6] = experiment: Cytostatic concentration required to inhibit CEM cell proliferation; format: functional; conditions: Homo sapiens
MT4 = experiment: Cytostatic concentration required to inhibit MT-4 cell proliferation; format: functional, Homo sapiens
Hepatitis B virus [7] = experiment: Effective concentration against HBV in Hep G2.2.15 cells; format: functional, organism-based, HepG2 2.2.15
Summary of the method: (§2)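 Anti-HBV activity assayed in HepG2 2.2.15 human hepatoma cells, which constitutively produce HBV; EC50 = 50% effective concentration.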

HepG2 [8] = experiment: Cytostatic concentration required to inhibit Hep G2.2.15 cell proliferation; format: functional, Homo sapiens
Summary of the method: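 Growth inhibition of HepG2 2.2.15 human hepatoma cells (constitutively HBV-producing) measured; CC50 = 50% cytostatic concentration.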

C3H/3T3 = experiment: Cytostatic concentration required to inhibit C3H/3T3 cell proliferation; format: functional; conditions: Mus musculus
CCRF-CEM [9] = experiment: Intracellular concentration of metabolites (CBVDP) from 19-21 hrs in CEM cells after incubation with the compound (10 uM); format: functional, cell-based; conditions: Homo sapiens
Summary of the method: (§3)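 CEM T4 lymphocytes seeded at (2-4) × 10⁵ cells/mL in RPMI-1640 with 10% fetal calf serum, 2 mM L-glutamine, 0.075% NaHCO₃. They were exposed 24 h to 10 µM [³H]abacavir or 1.1 µM ³H-ProTide (5 µCi/5 mL), washed twice in cold medium, and extracted with cold methanol/water 60:40. Metabolites were separated by SAX HPLC, (NH₄)H₂PO₄ pH 5.0 gradient 0.005-0.30 M, with fractions by retention time in min. Results are pmol/10⁹ cells.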

CCRF-CEM [10] = experiment: Intracellular concentration of metabolites (CBVTP) from 35-38 hrs in CEM cells after incubation with the compound (10 uM); format: functional, cell-based; conditions: Homo sapiens; summary of the method: as §3
CCRF-CEM [11] = experiment: Intracellular concentration of metabolites (ABC +CBV) from 2-3 hrs in CEM cells after incubation with the compound (10 uM); format: functional, cell-based; conditions: Homo sapiens; summary of the method: as §3
CCRF-CEM [12] = experiment: Intracellular concentration of metabolites (CBV-MP) from 11-13 hrs in CEM cells after incubation with the compound (10 uM); format: functional, cell-based; conditions: Homo sapiens; summary of the method: as §3
CCRF-CEM [13] = experiment: Intracellular concentration of metabolites (ABCMP) from 6-8 hrs in CEM cells after incubation with the compound (10 uM); format: functional, cell-based; conditions: Homo sapiens; summary of the method: as §3
[14] = Apparent half life value in monkey after oral dosage; format: ADME, organism-based; conditions: cercopithecidae, in vivo, read-out: T1/2 app (converted)
Summary of the method: (§4)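 Female cynomolgus monkeys (three, 2.0-3.2 kg) received the succinate salt at 11.5 mg/kg (17.3 µmol/kg), 2.3 mg/mL in 10% DMSO/90% saline, 5 mL/kg, iv on day 1 and orally on day 8 (1-week washout); fasted overnight to ~4 h postdose. Serial plasma to 24 h, acetonitrile deproteination, LC/MS/MS of prodrug, alaninyl-ABC-MP, ABC-MP, ABC, CBV; noncompartmental analysis.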

[15] = test system: Human immunodeficiency virus 1; experiment: Effective concentration against human immunodeficiency virus type 1 in PBL cells; format: functional, organism-based; conditions: Human immunodeficiency virus 1, PBL
[16] = test system: Moloney murine sarcoma virus; experiment: Effective concentration against murine moloney sarcoma virus in C3H/3T3 cells; format: functional, organism-based
[17] = test system: Human immunodeficiency virus 2; experiment: Effective concentration against human immunodeficiency virus type 2 (ROD) in CEM cells; format: functional, organism-based; conditions: Human immunodeficiency virus 2, CCRF-CEM; summary of the method: as §1
Human alphaherpesvirus 1 [18] = experiment: Effective concentration against thymidine kinase competent herpes simplex virus (HSV-1) in […]; format: functional, organism-based
Summary of the method: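 Confluent HEL cell cultures inoculated with 100 CCID50 of HSV-1 (KOS), HSV-2 (G) or HSV-1 TK- (B2006, VMW-1837); after 1 h adsorption, residual virus removed and cells incubated with varying compound concentrations; cytopathicity recorded once complete in virus controls; EC50 = concentration inhibiting HSV-induced cytopathicity by 50%.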

[19] = test system: Human immunodeficiency virus 1; experiment: Ratio of CC50 to that of EC50 against human immunodeficiency virus type 1 in CEM cells; format: functional, CCRF-CEM
[20] = test system: Human immunodeficiency virus 2; experiment: Ratio of CC50 to that of EC50 against human immunodeficiency virus type 2 in CEM cells; format: functional, CCRF-CEM
HEL = experiment: Cytostatic concentration required to inhibit HEL cell proliferation; format: functional; conditions: Homo sapiens
Summary of the method: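 HEL cell proliferation measured in presence of compound; CC50 = 50% cytostatic concentration inhibiting HEL cell proliferation by 50%.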

Hepatitis B virus [21] = experiment: Effective concentration againstHBV in Hep G2.2.15 cells; format: functional, organism-based, HepG2 2.2.15; conditions: Hepatitis B virus, HepG2 2.2.15; summary of the method: as §2
[22] = Time of maximum concentration was observed in monkey after oral dosage; format: ADME, organism-based; conditions: cercopithecidae, in vivo; summary of the method: as §4
[23] = Area under the plasma concentration-time curve in monkey after peroral dosage; format: ADME; conditions: cercopithecidae, po; summary of the method: as §4
[24] = Area under the plasma concentration-time curve in monkey after intravenous dosage; format: ADME; conditions: cercopithecidae; summary of the method: as §4
[25] = Terminal elimination half-life in monkey after intravenous dosage; NA = not applicable; format: ADME, organism-based; conditions: cercopithecidae, in vivo; summary of the method: as §4
Human alphaherpesvirus 2 = experiment: Effective concentration against thymidine kinase competent herpes simplex virus (HSV-2) in […]
Human alphaherpesvirus 1 [26] = experiment: Effective concentration against thymidine kinase deficient herpes simplex virus (HSV-1) in B2006 strain; conditions: Human alphaherpesvirus 1, B2006
Human alphaherpesvirus 1 [27] = experiment: Effective concentration against thymidine kinase deficient herpes simplex virus (HSV-1) in VMW-1837 strain; conditions: Human alphaherpesvirus 1, VMW-1837
[28] = Hepatitis B virus, HepG2 2.2.15
[29] = Human immunodeficiency virus 1, MT4

CCOC(=O)[C@@H](C)NP(=O)(OC[C@@H]1C=C[C@H](n2cnc3c(NC4CC4)nc(N)nc32)C1)Oc1ccccc1 (stereo in doubt; 6)
CC50 (HepG2 [1]): 18 µM | EC50 [2]: 70 nM | EC50 ([3]; mt4): 200 nM | EC50 [4]: 61 nM | EC50 [5]: 210 nM | CC50 (CCRF-CEM [6]): 12 µM | CC50 (MT4): 8.6 µM | EC50 (Hepatitis B virus [7]; [28]): 350 nM

CCOC(=O)[C@@H](C)NP(=O)(OC[C@@H]1C=C[C@H](n2cnc3c(NC4CC4)nc(N)nc32)C1)Oc1ccccc1 (stereo in doubt; 6b)
CC50 (HepG2 [8]): 35 µM | EC50 ([3]; mt4): 140 nM | CC50 (MT4): 5 µM | EC50 (Hepatitis B virus [7]; hepg2 2.2.15): 270 nM

COC(=O)C(C)(C)NP(=O)(OC[C@@H]1C=C[C@H](n2cnc3c(NC4CC4)nc(N)nc32)C1)Oc1ccccc1 (some centres undefined)
CC50 (HepG2 [1]): 5.5 µM | EC50 [2]: 67 nM | EC50 [3, 29]: 140 nM | EC50 [4]: 64 nM | EC50 [5]: 110 nM | CC50 (CCRF-CEM [6]): > 130 µM | CC50 (MT4; Homo sapiens, MT4): 8.1 µM | EC50 (Hepatitis B virus [7]; [28]): 19 nM

CCOC(=O)[C@@H](C)NP(=O)(OC[C@@H]1C=C[C@H](n2cnc3c(NC4CC4)nc(N)nc32)C1)Oc1ccccc1 (stereo in doubt; 6a,b)
CC50 (HepG2 [8]): 18 µM | EC50 ([3]; mt4): 15.5 nM | CC50 (MT4): 4.6 µM

COC(=O)[C@@H](C)NP(=O)(OC[C@@H]1C=C[C@H](n2cnc3c(NC4CC4)nc(N)nc32)C1)Oc1ccccc1 (stereo in doubt; 3b)
CC50 (HepG2 [8]): 35 µM | EC50 ([3]; mt4): 110 nM | CC50 (MT4): 4 µM | EC50 (Hepatitis B virus [7]; hepg2 2.2.15): 1500 nM

COC(=O)[C@H](C)NP(=O)(OC[C@@H]1C=C[C@H](n2cnc3c(NC4CC4)nc(N)nc32)C1)Oc1ccccc1 (some centres undefined)
CC50 (HepG2 [1]): 52 µM | EC50 [2]: 1400 nM | EC50 [3, 29]: 3400 nM | EC50 [4]: 4500 nM | EC50 [5]: 4100 nM | CC50 (CCRF-CEM [6]): 46 µM | CC50 (MT4; Homo sapiens, MT4): 4.5 µM | EC50 (Hepatitis B virus [7]; [28]): 1300 nM

CC(C)OC(=O)[C@@H](C)NP(=O)(OC[C@@H]1C=C[C@H](n2cnc3c(NC4CC4)nc(N)nc32)C1)Oc1ccccc1 (some centres undefined)
CC50 (HepG2 [1]): 17 µM | EC50 [2]: 50 nM | EC50 [3, 29]: 200 nM | EC50 [4]: 50 nM | EC50 [5]: 260 nM | CC50 (CCRF-CEM [6]): 13 µM | CC50 (MT4; Homo sapiens, MT4): 4.6 µM | EC50 (Hepatitis B virus [7]; [28]): 550 nM

Nc1nc(NC2CC2)c2ncn([C@H]3C=C[C@@H](CO)C3)c2n1 [ABACAVIR]
CC50 (HepG2 [1]): 110 µM | CC50 (C3H/3T3): > 20 µM | CC50 (HepG2 [8]): 17 µM and 110 µM | Concentration (pmol/E109 cells) (CCRF-CEM [9]): 42 | Concentration (pmol/E109 cells) (CCRF-CEM [10]): 82 | Concentration (pmol/E109 cells) (CCRF-CEM [11]): 762 | Concentration (pmol/E109 cells) (CCRF-CEM [12]): 108 | Concentration (pmol/E109 cells) (CCRF-CEM [13]): 5.8 | half-life [14]: 156 min | EC50 [2]: 1900 nM | EC50 ([3]; mt4): 5900 nM and 2150 nM | EC50 [15]: 200 nM | EC50 [4]: 3000 nM | EC50 [5]: 7300 nM | EC50 [16]: 8.8 µM | EC50 [17]: 3000 nM | EC50 (Human alphaherpesvirus 1 [18]): 900 µM | SI [19]: 41 | SI [20]: 26 | CC50 (CCRF-CEM [6]): 78 µM | CC50 (HEL): 200 µM | CC50 (MT4): 192 µM and 89 µM | EC50 (Hepatitis B virus [21]): 5.6 µM | EC50 (Hepatitis B virus [7]; [28]): 5600 nM | Tmax [22]: 3 h | AUC [23]: 6 µM·h | AUC [24]: 6 µM·h | T1/2 [25]: Not Active | EC50 (Human alphaherpesvirus 2): 900 µM | EC50 (Human alphaherpesvirus 1 [26]): 900 µM | EC50 (Human alphaherpesvirus 1 [27]): 320 µM
